Assay results reported in ChEMBL document CHEMBL3785035, “Phase II Metabolic Pathways of Spectinamide Antitubercular Agents: A Comparative Study of the Reactivity of 4-Substituted Pyridines to Glutathione Conjugation” (Medchemcomm, 2016).

Assays:
Format in all cases: ADME, subcellular
[1] = Metabolic stability in human liver S9 fraction assessed as parent compound remaining at 100 uM preincubated for 5 mins followed by UDPGA addition measured after 2 hrs by LC-MS/MS analysis; conditions: read-out: Stability
How it was run: (§1)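 Glucuronidation: 2 mg/mL rat or human S9 in 0.1 M potassium phosphate pH 7.4, activated with alamethicin (50 μg) 15 min on ice. Then 1 mM MgCl2 was added, with 5 min preincubation at 37 °C. Started with UDPGA (5 mM in incubation); controls without UDPGA. Samples taken to 120 min and quenched with methanol plus internal standard. LC-MS/MS; % parent relative to time zero.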

[2] = tested on: Liver; test: (§2) Metabolic stability in rat liver S9 fraction assessed as parent compound remaining at 100 uM preincubated for 5 mins followed by PAPS addition measured after 2 hrs by LC-MS/MS analysis; conditions: s9, 2 h, 100 µM
How it was run: (§3)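 Sulfation incubation: rat or human liver S9 at 2 mg/mL in 0.1 M potassium phosphate pH 7.4 with 1 mM MgCl2. Preincubated 5 min at 37 °C, then started with PAPS (0.2 mM in incubation). Controls lacked PAPS. Aliquots taken over 120 min and quenched in cold methanol with internal standard. LC-MS/MS read-out; parent remaining expressed against time zero.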

[3] = Half life in human liver S9 fraction at 100 uM preincubated for 5 mins followed by glutathione addition measured after 2 hrs by LC-MS/MS analysis
How it was run: (§4)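 S9 (rat or human) at 10 mg/mL in 0.1 M potassium phosphate pH 7.4, with 1 mM MgCl2. Preincubated 5 min at 37 °C, 150 rpm, then started with glutathione (0.2 mM in incubation). Controls lacked glutathione. Sampled 0–120 min, quenched in ice-cold methanol with internal standard. Parent measured by HILIC LC-MS/MS and expressed as % of time zero. Mean with %CV.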

[4] = Metabolic stability in human liver S9 fraction assessed as parent compound remaining at 100 uM preincubated for 5 mins followed by glutathione addition measured after 2 hrs by LC-MS/MS analysis; conditions: read-out: Stability; how it was run: as §4
[5] = Metabolic stability in rat liver S9 fraction assessed as parent compound remaining at 100 uM preincubated for 5 mins followed by UDPGA addition measured after 2 hrs by LC-MS/MS analysis; conditions: read-out: Stability; how it was run: as §1
[6] = Metabolic stability in rat liver S9 fraction assessed as parent compound remaining at 100 uM preincubated for 5 mins followed by glutathione addition measured after 2 hrs by LC-MS/MS analysis; conditions: read-out: Stability; how it was run: as §4
[7] = Half life in rat liver S9 fraction at 100 uM preincubated for 5 mins followed by glutathione addition measured after 2 hrs by LC-MS/MS analysis; how it was run: as §4
[8] = tested on: Liver; test: (§5) Metabolic stability in human liver S9 fraction assessed as parent compound remaining at 100 uM preincubated for 5 mins followed by PAPS addition measured after 2 hrs by LC-MS/MS analysis; conditions: s9, 2 h, 100 µM; how it was run: as §3
[9] = as §2; conditions: liver S9 fraction, read-out: Stability; how it was run: as §3
[10] = as §5; conditions: liver S9 fraction; how it was run: as §3

| Structure (SMILES) | remaining at 2 h, 100 µM [1] | half-life at 100 µM [3] | remaining at 2 h, 100 µM [4] | remaining at 2 h, 100 µM [5] | remaining at 2 h, 100 µM [6] | half-life at 100 µM [7] | remaining at 2 h, 100 µM [9] | remaining at 2 h, 100 µM [10] | Stability [2] | Stability [8] |
| --- | --- | --- | --- | --- | --- | --- | --- | --- | --- | --- |
| CN[C@@H]1[C@H](O)[C@H](NC)[C@H]2O[C@]3(O)[C@H](O[C@@H]2[C@H]1O)O[C@H](C)C[C@H]3NC(=O)Cc1ccccn1 | > 93% | 38 h | 96.7% | > 93% | 99.8% | > 50 h | – | – | 89% | > 96% |
| CN[C@@H]1[C@H](O)[C@H](NC)[C@H]2O[C@]3(O)[C@H](O[C@@H]2[C@H]1O)O[C@H](C)C[C@H]3NC(=O)Cc1cc(Cl)ccn1 | > 93% | > 50 h | 98.7% | > 93% | 71.9% | 3.35 h | – | – | 88% | > 96% |
| CN[C@@H]1[C@H](O)[C@H](NC)[C@H]2O[C@]3(O)[C@H](O[C@@H]2[C@H]1O)O[C@H](C)C[C@H]3NC(=O)Cc1cc(Cl)c(C)cn1 | > 93% | 23 h | 93.5% | > 93% | 12.9% | 0.66 h | – | – | Stable | 91% |
| CC(=O)Nc1ccc(O)cc1 [ACETAMINOPHEN] | – | 4.4 h | 74.5% | – | 43% | 1.48 h | – | – | – | – |

Second part, led by results:

| remaining at 2 h, 100 µM [1] | half-life at 100 µM [3] | remaining at 2 h, 100 µM [4] | remaining at 2 h, 100 µM [5] | remaining at 2 h, 100 µM [6] | half-life at 100 µM [7] | remaining at 2 h, 100 µM [9] | remaining at 2 h, 100 µM [10] | Structure (SMILES) | Stability [2] | Stability [8] |
| --- | --- | --- | --- | --- | --- | --- | --- | --- | --- | --- |
| > 93% | > 50 h | 98.7% | > 93% | 96.6% | 32.6 h | > 95% | > 96% | CN[C@@H]1[C@H](O)[C@H](NC)[C@H]2O[C@]3(O)[C@H](O[C@@H]2[C@H]1O)O[C@H](C)C[C@H]3NC(=O)Cc1ccc(F)cn1 | – | – |
| > 93% | > 50 h | 99.9% | > 93% | 99.4% | > 50 h | > 95% | > 96% | CN[C@@H]1[C@H](O)[C@H](NC)[C@H]2O[C@]3(O)[C@H](O[C@@H]2[C@H]1O)O[C@H](C)C[C@H]3NC(=O)Cc1ccc(Cl)cn1 | – | – |
| > 93% | > 50 h | 98.8% | > 93% | 81.1% | 6.7 h | > 95% | > 96% | CN[C@@H]1[C@H](O)[C@H](NC)[C@H]2O[C@]3(O)[C@H](O[C@@H]2[C@H]1O)O[C@H](C)C[C@H]3NC(=O)Cc1cc(Cl)c(OC)cn1 | – | – |
| > 93% | > 50 h | 99.9% | > 93% | 98.6% | > 50 h | > 95% | > 96% | CN[C@@H]1[C@H](O)[C@H](NC)[C@H]2O[C@]3(O)[C@H](O[C@@H]2[C@H]1O)O[C@H](C)C[C@H]3NC(=O)Cc1ccc(O)cn1 | – | – |
| > 93% | > 50 h | 98.6% | > 93% | 98.6% | > 50 h | > 95% | > 96% | CN[C@@H]1[C@H](O)[C@H](NC)[C@H]2O[C@]3(O)[C@H](O[C@@H]2[C@H]1O)O[C@H](C)C[C@H]3NC(=O)Cc1cc(Cl)c(F)cn1 | – | – |
